Legend:
[1] = system: HSP70; assay: ITC, HSP70 presaturated with PET-16, interaction with PES; assay type: binding, human; conditions: data not shown
[2] = system: nucleotide-free HSP70 protein; assay: ITC, nucleotide-free HSP70; assay type: binding, human; conditions: compared with ADP-bound form; 42 °C
[3] = system: GRP75; conditions: ref [5],[19]; cited from earlier work
[4] = system: GRP78 (BiP); conditions: ref [5],[19]; cited from earlier work
[5] = target: HSP70 (aa 386-616) (Homo sapiens, UniProt P0DMV8); assay: ITC, C-terminal domain of HSP70; assay type: binding; conditions: Figure 2J
In short: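 Recombinant HSP70 C-terminal fragment (aa 386–616) titrated against test compound by isothermal titration calorimetry. Kd reported as average and standard deviation of three independent experiments.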

[6] = target: DnaK (aa 389-607) (Escherichia coli, UniProt P0A6Y8); assay: ITC, DnaK SBD; assay type: binding, E. coli; conditions: data not shown
[7] = system: mammalian tumor cells; assay: Viability of mammalian tumor cells; assay type: cell-based; conditions: TPP moiety alone, Figure 1C
In short: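 Human A875 melanoma cells and nontransformed human IMR90 fibroblasts treated for 24 h alongside a DMSO vehicle control. Results are representative of four independent experiments.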

[8] = system: E. coli DH5α; assay: Growth of E. coli at elevated temperature; assay type: cell-based; conditions: 6 h at 43 °C, 30 μM in Figure 1E
In short: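 E. coli DH5α grown with varying concentrations of test compound for 6 h at 43 °C, with a DMSO vehicle control; one comparison used 30 μM. Growth measured in four independent experiments, with s.d. error bars.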

Chain of HSP70 (aa 386-616) (P0DMV8 386-616): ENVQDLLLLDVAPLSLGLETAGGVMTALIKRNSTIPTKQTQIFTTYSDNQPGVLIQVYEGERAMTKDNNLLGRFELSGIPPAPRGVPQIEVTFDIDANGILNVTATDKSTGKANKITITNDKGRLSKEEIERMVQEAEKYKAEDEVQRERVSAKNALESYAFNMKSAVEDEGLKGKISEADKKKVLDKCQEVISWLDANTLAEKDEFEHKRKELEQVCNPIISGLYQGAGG
Chain of DnaK (aa 389-607) (P0A6Y8 389-607): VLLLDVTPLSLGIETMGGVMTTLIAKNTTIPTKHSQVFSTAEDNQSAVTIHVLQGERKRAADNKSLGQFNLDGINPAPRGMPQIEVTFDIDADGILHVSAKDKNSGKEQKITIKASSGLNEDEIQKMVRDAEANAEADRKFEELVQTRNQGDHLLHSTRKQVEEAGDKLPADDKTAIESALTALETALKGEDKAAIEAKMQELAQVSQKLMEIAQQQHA

| binding to HSP70 SBD (ITC) [5] | binding to DnaK SBD (ITC) [6] | Compound | interaction of HSP70 with PES after presaturation with PET-16 [1] | interaction with nucleotide-free HSP70 (ITC) [2] | interaction with GRP75 [3] | interaction with GRP78 (BiP) [4] | effect on viability of mammalian tumor cells [7] | effect on growth of E. coli [8] |
| --- | --- | --- | --- | --- | --- | --- | --- | --- |
| – | – | NS(=O)(=O)C#Cc1ccccc1 [PES, 2-phenylethynesulfonamide] | impairs the interaction | comparable affinity | do not interact | do not interact | – | – |
| does not bind | does not bind | triphenylphosphine (TPP) bromide | – | – | – | – | little discernible effect | did not detect an effect |

From PMC4241170 (ACS Chemical Biology, 2014)
